Common to all, as to assay type: functional
Assay [1] relates to CCRF-CEM. In words: Growth inhibition of human CCRF-CEM cells assessed as cell growth at 10^-7 M after 48 hrs by sulforhodamine B assay. As to conditions: read-out: Activity. (In general: In SRB staining, fixed cells bind dye roughly in proportion to their protein.)
For assay [2], the system named is CCRF-CEM. As to the kind of experiment: Growth inhibition of human CCRF-CEM cells assessed as cell growth at 10^-6 M after 48 hrs by sulforhodamine B assay. To be noted: read-out: Activity.
For assay [3], the system named is CCRF-CEM. As to the kind of experiment: Growth inhibition of human CCRF-CEM cells after 48 hrs by sulforhodamine B assay. To be noted: read-out: LC50 (the source's name). Summed up: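 Leukemia suspension cells in RPMI 1640 with 5% FBS and 2 mM L-glutamine were plated at 5000–40,000 cells/well and grown 24 h. Five concentrations (0.01–100 µM) were given for 48 h at 37 °C. Settled cells were fixed with 80% TCA (16% final) and SRB-stained, read at 515 nm. GI50 came from dose–response curves against time-zero and control plates.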

The test system of assay [4] is SK-MEL-2. In words: Growth inhibition of human SK-MEL-2 cells assessed as cell growth at 10^-6 M after 48 hrs by sulforhodamine B assay. As to conditions: SK-MEL-2, 48 h, read-out: Activity.
The test system of assay [5] is SK-MEL-2. As to the kind of experiment: Growth inhibition of human SK-MEL-2 cells assessed as cell growth at 10^-7 M after 48 hrs by sulforhodamine B assay. As to conditions: SK-MEL-2, 48 h, read-out: Activity.
A further assay deals with SNB-19. As to the kind of experiment: Growth inhibition of human SNB19 cells after 48 hrs by sulforhodamine B assay. As to conditions: SNB-19, 48 h; for CC50: read-out: LC50 (the source's name). An outline of the steps:
(§1)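 Adherent cells in RPMI 1640 with 5% FBS and 2 mM L-glutamine were plated at 5000–40,000 cells/well and grown 24 h. Five concentrations (0.01–100 µM, DMSO stock) were added for 48 h at 37 °C. Cells were fixed with cold TCA (10% final) and stained with SRB, read at 515 nm. GI50 came from log concentration–growth curves against time-zero and control plates.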

A further assay concerns OVCAR-8. In words: Growth inhibition of human OVCAR8 cells assessed as cell growth at 10^-5 M after 48 hrs by sulforhodamine B assay. To be noted: OVCAR-8, 48 h, read-out: Activity.
Assay [6] deals with CCRF-CEM. As to the kind of experiment: Growth inhibition of human CCRF-CEM cells assessed as cell growth at 10^-8 M after 48 hrs by sulforhodamine B assay. As to conditions: read-out: Activity.
Assay [7] relates to SK-MEL-2. As to the kind of experiment: Growth inhibition of human SK-MEL-2 cells assessed as cell growth at 10^-4 M after 48 hrs by sulforhodamine B assay. To be noted: SK-MEL-2, 48 h, read-out: Activity.
Assay [8] has as its system CCRF-CEM. As to the kind of experiment: Growth inhibition of human CCRF-CEM cells assessed as cell growth at 10^-5 M after 48 hrs by sulforhodamine B assay. To be noted: read-out: Activity.
The subject of assay [9] is CCRF-CEM. In words: Growth inhibition of human CCRF-CEM cells assessed as cell growth at 10^-4 M after 48 hrs by sulforhodamine B assay. As to conditions: read-out: Activity.
For another assay, the system named is SK-MEL-28. In words: Growth inhibition of human SK-MEL-28 cells assessed as cell growth at 10^-7 M after 48 hrs by sulforhodamine B assay. To be noted: SK-MEL-28, 48 h, read-out: Activity.
Another assay deals with HCT-15. In words: Growth inhibition of human HCT15 cells assessed as cell growth at 10^-6 M after 48 hrs by sulforhodamine B assay. To be noted: HCT-15, 48 h, read-out: Activity.
For assay [10], the system named is SK-MEL-2. In words: Growth inhibition of human SK-MEL-2 cells assessed as cell growth at 10^-5 M after 48 hrs by sulforhodamine B assay. As to conditions: SK-MEL-2, 48 h, read-out: Activity.
Another assay deals with LOX IMVI. In words: Growth inhibition of human LOXIMVI cells after 48 hrs by sulforhodamine B assay. An outline of the steps:
as §1

In a further assay the test system is SK-MEL-5. As to the kind of experiment: Growth inhibition of human SK-MEL-5 cells after 48 hrs by sulforhodamine B assay. As to conditions: SK-MEL-5, 48 h.
Another assay concerns SF-295. As to the kind of experiment: Growth inhibition of human SF295 cells after 48 hrs by sulforhodamine B assay. As to conditions: SF-295, 48 h. Summed up: as §1
A further assay has as its system MDA-MB-231. As to the kind of experiment: Growth inhibition of human MDA-MB-231 cells after 48 hrs by sulforhodamine B assay. To be noted: MDA-MB-231, 48 h.
For the next assay, the system named is HT-29. As to the kind of experiment: Growth inhibition of human HT-29 cells after 48 hrs by sulforhodamine B assay. To be noted: HT-29, 48 h. An outline of the steps: as §1
Setting [11] is: read-out: LC50 (the source's name).

What is called TGI is the concentration at which net growth stops. Read a low TGI as more potent growth arrest. With `O=S(=O)(Nc1ccc(Cl)cc1)c1ccc2nc(-c3ccccc3)c(-c3ccccc3)nc2c1`, the growth at 0.1 µM was 91% in the assay on CCRF-CEM [1], 99% with SK-MEL-2 [5] and 96% with SK-MEL-28. The growth at 1 µM in the assay on CCRF-CEM [2] stood at 79%; in the assay on SK-MEL-2 [4] it was 99%; in the assay on HCT-15, 87%. The CC50 in the assay with CCRF-CEM [3], in the assay on SNB-19 and with LOX IMVI (setting [11]) was > 100 µM in each case. In addition, the total growth inhibition concentration (TGI) in the assay on SNB-19 and in the assay with LOX IMVI was > 100 µM throughout. The growth at 10 µM in the assay with OVCAR-8 was 6%; in the assay on CCRF-CEM [8], -40%; in the assay with SK-MEL-2 [10] it was -56%. For the same compound, in the assay on CCRF-CEM [6], the growth at 0.01 µM came out at 88%. The growth at 100 µM stood at 69% in the assay on SK-MEL-2 [7] and 64% in the assay on CCRF-CEM [9].
What is called GI50 is the concentration at which growth is held to half of that of the control. A lower GI50 goes with greater sensitivity of the cells. `O=S(=O)(Nc1ccccn1)c1ccc2nc(-c3ccccc3)c(-c3ccccc3)nc2c1`: the GI50 was determined as 1.46 µM with SK-MEL-5, 1.87 µM in the assay with SF-295, 1.82 µM in the assay on MDA-MB-231 and 1.78 µM in the assay with HT-29. Also, the TGI with SNB-19 is > 100 µM. Also, the values for the CC50 in the assay with SNB-19, in the assay on SF-295 (setting [11]) and in the assay with HT-29 (setting [11]) were > 100 µM, 100 µM and > 100 µM, respectively.
